Like-named read-outs stand apart in the source and are kept apart here.
Tests used:
HIV-1 = conditions: cited from earlier work
HIV-1 CA CTD = HIV-1 CA CTD (Human immunodeficiency virus type 1 group M subtype B, UniProt P12493); assay: HTRF-based CAI binding competition assay; conditions: for inhibition at 50 µM: read-out: inhibition of CA CTD-CAI HTRF signal
C8166 cells = assay: MTT cytotoxicity assay; type: cell-based, Human; conditions: 3 days
Summary of the method: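 C8166 T cells were maintained in RPMI 1640 with 10% FBS, penicillin and streptomycin. They were seeded at 4×10^4/well with serially diluted test compound and kept at 37°C, 5% CO2. Viability was measured by MTT after 3 days, and the 50% cytotoxic concentration was calculated.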

WT CA protein = WT CA protein (Human immunodeficiency virus type 1 group M subtype B, UniProt P12493); assay: In vitro CA assembly assay; type: biochemical, HIV-1; conditions: 50 μM CA-WT, NaCl-dependent assembly, OD 350 nm
Summary of the method: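 Full-length WT CA (E. coli, pET11a) was dialysed into 50 mM sodium phosphate, pH 8.0, and mixed with test compound in 500 μl of that buffer. Assembly was started by adding 500 μl of the same buffer containing 4 M NaCl, pH 8.0. OD350 was read every 20 s for 30 min.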

[1] = tested on: Gag polyprotein processing; assay: Anti-p24 western blot of infected MT-4 cell lysates; type: cell-based; conditions: MT-4 cells, 3 days of HIV-1IIIB replication, anti-p24 immunoblotting
[2] = molecular target: CAI-biotin peptide (biotinylated capsid assembly inhibitor peptide); assay: BLI
[3] = molecular target: GST-tagged HIV-1 capsid C-terminal domain (GST-CA CTD) (HIV-1); assay: AlphaScreen or HTRF

## Cc1ccnc(SCc2nc3ccccc3s2)n1 [BMMP]
HIV-1; ref Urano et al., 2011
  EC50: 20 to 50 µM

## Cc1ccc(NC(=O)NCCSCc2ccc(CN(C)C)o2)cc1Cl [CAP-1]
HIV-1; ref Tang et al. 2003
  EC50: ~70 µM

## CO[C@H]1[C@H](OC(=O)c2ccc(C)[nH]2)[C@H](O)[C@@H](Oc2ccc3c(O)c(NC(=O)c4c[nH]c(C(=O)Nc5c(O)c6ccc(O[C@H]7OC(C)(C)[C@@H](OC)[C@H](OC(=O)c8ccc(C)[nH]8)[C@@H]7O)c(C)c6oc5=O)c4C)c(=O)oc3c2C)OC1(C)C [Coumermycin A1]
HIV-1; ref Chen et al., 2016, Vozzolo et al. 2010
  EC50: 8 µM

## O=c1c2ccccc2[se]n1-c1ccccc1 [Ebselen]
HIV-1 CA CTD
  inhibition at 50 µM: < 3.2%
HIV-1; ref Thenin-Houssier et al., 2016
  EC50: 3.37 µM

## C[C@H](CCC(=O)NCC(=O)O)[C@H]1CC[C@H]2[C@@H]3CC[C@@H]4C[C@H](O)CC[C@]4(C)[C@H]3C[C@H](O)[C@]12C [GDC, glycodeoxycholate]
HIV-1 CA CTD
  inhibition at 50 µM: < 20%
HIV-1; ref Lampel et al., 2015
  EC50: 3.12 µM

## Cc1[nH]c2ccccc2c1CC(=O)N[C@@H](Cc1ccccc1)C(=O)N(C)c1ccccc1 [PF-3450074 (PF74)]
HIV-1; ref Blair et al., 2010, Shi et al., 2011
  EC50: 0.3 to 0.6 µM

## C[C@H](CCC(=O)NCCS(=O)(=O)O)[C@H]1CC[C@H]2[C@@H]3[C@H](O)C[C@@H]4C[C@H](O)CC[C@]4(C)[C@H]3C[C@H](O)[C@]12C [TA, taurocholic acid]
HIV-1 CA CTD
  inhibition at 50 µM: < 20%

## Cc1cc(C=C2C(=O)C=CC2=O)cc(C)c1O [TX-1918]
C8166 cells
  CC50: 20.8 µM
WT CA protein
  effect on in vitro CA assembly: inhibited CA assembly in vitro
[1]
  effect on CA p24 production / Gag Pr55 processing: significant reductions in proteolyzed CA p24 with increasing concentrations
HIV-1 CA CTD; compound at 50 μM
  inhibition of CA CTD-CAI HTRF signal: > 70%

## CC(=O)Nc1cccc(-n2c(=O)n(C3CC3)c(=O)c3c(Nc4ccc(I)cc4F)n(C)c(=O)c(C)c32)c1 [trametinib]
HIV-1 CA CTD
  inhibition at 50 µM: < 3.2%

## GST-tagged HIV-1 capsid C-terminal domain (GST-CA CTD) (domain or fragment)
[2]
  Kd: 0.007 µM
  koff: 0.000152 s⁻¹

## untagged CAI peptide (capsid assembly inhibitor)
[3]
  IC50: 6.5 µM
